Screening data deposited in PubChem by SRMLSC.
HCT116 PTEN-null: growth suppression of PTEN-null HCT116, primary screen, cell-based, CellTiter-Glo; HCT116 PTEN-null viability, 60 h; active compounds read low; viability, % at 10 µM; hit rate 1.2% among 140,000; AID 827, 2007;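 active = viability at or below a set limit, 4 SD under the median of all tested compounds, cut at about 3.7% in these data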;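 also: PTEN knockout HCT116 line with beta catenin targeted HCT116 as companion control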
Lung fibro prol: antiproliferative effect on LL 47 fibroblasts – human, LL 47 cells, CellTiter-Glo luminescence, primary screen; LL 47 human lung fibroblast viability, ATP luminescence; active compounds read low; viability, % at 10 µM; hit rate 1.1% among 85,000; AID 719, 2007;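 active = viability at or below 50% in the single dose screen; inactive = viability above 50%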;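 also: compound exposure lasted 72 h before the ATP readout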
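Material: human lung fibroblast line LL 47, low passage; Evaluation: viability percentage against median untreated-cell control; Buffer or medium: 15% FBS in IMEM; Incubation: 72 h compound exposure at 37 °C after overnight plating; Dosing: 0.1% DMSO in all compound wells; Measured by: CellTiter-Glo luminescence.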
HUVEC prolif 384: inhibitors of HUVEC proliferation, primary screen, cell-based, 384-well; CellTiter-Glo luminescence, 72 h; active compounds read low; viability, % at 10 µM (by protocol); hit rate 1.1% among 86,000;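 active = viability at or below 30%; inactive = viability above 30%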
H69AR inhibit: proliferation blockers of H69AR lung cancer cells, primary screen, cell-based, human, 86K library; H69AR lung tumor viability, ATP luminescence, 72 h; active compounds read low; viability, % at 10 µM; hit rate 6% among 85,000; AID 598, 2007;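 active = viability at or below 40%; inactive = viability above 40%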;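 also: multidrug resistant small cell line overexpressing MRP-1 efflux transporter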
bCat KO growth: primary screen for growth suppressors in beta-catenin knockout HCT116 cells (colon tumor, human) | hit rate 1.5% among 140,000 | AID 818, 2007 | viability, % at 10 µM | HCT116 beta-catenin knockout viability, CellTiter-Glo, 60 h; active compounds read low;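 active = viability at or under a set limit, the compound median less 4 SD, cut at about 6% in these data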
Large screens that a line does not name were inactive. This excerpt belongs to a sample that is enriched for hits.

COc1cc(Cn2c(-c3nonc3N)nc3ccccc32)ccc1C	Lung fibro prol 48, H69AR inhibit 18
CCCc1cc(=O)n2[nH]c(C)c(-c3ccccc3)c2n1	none
Cc1cccc(C2(c3cccc(C)c3)CC2C(=O)Nc2ccc([N+](=O)[O-])cc2O)c1 (configuration not stated)	bCat KO growth 5.9 (no result: Lung fibro prol, HUVEC prolif 384, H69AR inhibit)
NNc1nc2c(Cl)ccc(Cl)c2s1	none (no result: Lung fibro prol, HUVEC prolif 384, H69AR inhibit)
O=C(Oc1ccc(Cl)c2cccnc12)c1cccc([N+](=O)[O-])c1	none (no result: Lung fibro prol, HUVEC prolif 384, H69AR inhibit)
CN(C)S(=O)(=O)c1ccc(NC(=O)CNc2cc(S(=O)(=O)N3CCCC3)ccc2OCC(F)(F)F)cc1	none (no result: Lung fibro prol, HUVEC prolif 384, H69AR inhibit)
O=C(N/N=C/c1cn(-c2ccccc2)nc1-c1cc2ccccc2o1)c1ccncc1	none (no result: Lung fibro prol, HUVEC prolif 384, H69AR inhibit)
COC(=O)C(/C=N/OCc1ccc([N+](=O)[O-])cc1)NC(=O)c1cccc(Cl)c1 (configuration not stated)	none
Cc1sc2nc(-c3cccnc3)nc(Cl)c2c1-c1ccccc1	none (no result: Lung fibro prol, HUVEC prolif 384, H69AR inhibit)
CCc1ccccc1NC(=O)Cn1nc(C(F)(F)F)cc1C1CC1	none (no result: Lung fibro prol, HUVEC prolif 384, H69AR inhibit)
CCNCCOC(c1ccccc1)c1ccccc1	none
CC1=CC(C)(C)N(S(=O)(=O)c2ccc(C)cc2)c2ccc(C)cc21	H69AR inhibit 22
N=c1n(CCN2CCOCC2)c2ccccc2n1CC(=O)c1ccc(Cl)c(Cl)c1	H69AR inhibit 0.9
CCCCOc1ccc(-c2c(C#N)c(N)nc(SCC(N)=O)c2C#N)cc1	H69AR inhibit 35 (no result: Lung fibro prol)
O=c1[nH]c(SCc2nc3ccccc3n2Cc2ccccc2)nc2ccccc12	HCT116 PTEN-null 2.7, bCat KO growth 2.1 (no result: Lung fibro prol, HUVEC prolif 384, H69AR inhibit)
CCc1cc[n+](C2=C([O-])c3ccccc3C(=O)/C2=N\S(=O)(=O)c2cccs2)cc1	HCT116 PTEN-null 3.2, bCat KO growth 2.8 (no result: Lung fibro prol, HUVEC prolif 384, H69AR inhibit)
Brc1ccccc1Cn1c(-c2cscn2)nc2ccccc21	none
CN(C)c1ccc2c(O)cc(=O)n(C)c2c1	H69AR inhibit 22
COCCn1c(C2CCCCC2)nc2sc3ccccc3c(=O)c2c1=O	none
Cc1ccc2c3c(c(SCC(=O)Nc4nonc4C)nc2c1)CCCC3	H69AR inhibit 16.1
Cc1ccc2cc(CN(Cc3ccccc3)Cc3nnnn3C3CCCC3)c(=O)[nH]c2c1	H69AR inhibit 5.0
O=C(O)CCN1C(=O)C(=C2CCCCCC2)SC1=S	none
CCOCC(O)CNc1ccccc1 (configuration not stated)	none (no result: Lung fibro prol, HUVEC prolif 384, H69AR inhibit)
Cc1cc(S(=O)(=O)Nc2cccnc2)c(C)s1	none
CC[n+]1c(/C=C/c2ccc(N(C)C)cc2)ccc2ccccc21	HCT116 PTEN-null 2.1, bCat KO growth 3.4 (no result: Lung fibro prol, HUVEC prolif 384, H69AR inhibit)
Cn1cc(C2NC(=O)c3c(sc4c3CCCC4)N2)c2ccccc21 (configuration not stated)	H69AR inhibit 28.0 (no result: HCT116 PTEN-null, bCat KO growth)
COC(=O)C1=C(C)N(CCCC(=O)O)C(=O)NC1c1cccs1 (configuration not stated)	HCT116 PTEN-null 0.5, bCat KO growth 0.4 (no result: Lung fibro prol, HUVEC prolif 384, H69AR inhibit)
Cc1nnc(-n2ncc(C#N)c2N)c2nn(-c3ccccc3F)c(C)c12	none (no result: HCT116 PTEN-null, bCat KO growth)
CC(C)CNC(=S)NC(=O)c1ccc(Cl)cc1Cl	none (no result: Lung fibro prol, HUVEC prolif 384, H69AR inhibit)
CN(Cc1ccccc1)S(=O)(=O)c1ccc(S(=O)(=O)N(Cc2ccc(F)cc2)C2CCCC2)cc1	H69AR inhibit 32.0
Cc1ccccc1OCc1nc2ccccc2c(=O)n1/N=C/c1cn[nH]c1-c1ccccc1	none (no result: Lung fibro prol, HUVEC prolif 384, H69AR inhibit)
COc1cccc(N(C(=O)c2ccco2)C(C(=O)NC2CCCC2)c2cccnc2)c1 (configuration not stated)	none
Cc1cc(C)n(-c2nc(NCC(C)O)c3c4c(sc3n2)CCCC4)n1 (configuration not stated)	none
COc1cccc2oc(-c3ccco3)cc(=O)c12	none (no result: Lung fibro prol, HUVEC prolif 384, H69AR inhibit)
COCc1cc(CN2CCN(C)CC2)c(O)c2ncccc12	H69AR inhibit 25
O=C(N/N=C/c1ccc(Br)cc1)c1ccccc1-n1cccc1	H69AR inhibit 21.5
CCCCOc1ccccc1NC(=O)Cn1c(-c2nonc2N)nc2ccccc21	HCT116 PTEN-null 1.6, bCat KO growth 1.8 (no result: Lung fibro prol, HUVEC prolif 384, H69AR inhibit)
COc1cccc(-c2nc(NC(C)C)c3ccccc3n2)c1O	none
N#Cc1c(NC(=O)c2ccccc2Cl)n(Cc2ccccc2)c2nc3ccccc3nc12	none (no result: Lung fibro prol, HUVEC prolif 384, H69AR inhibit)
COc1cccc2cc(-c3nnc(SCC(=O)Nc4cc(C(F)(F)F)ccc4Cl)n3N)oc12	H69AR inhibit 7.6
CC(C)[C@H](NC(=O)c1ccccc1)C(=O)OCC(=O)N1CCCc2ccccc21	none (no result: Lung fibro prol, HUVEC prolif 384, H69AR inhibit)
COc1ccc(C(=O)C(CN2CCCC2)c2ccccc2)cc1 (configuration not stated)	HCT116 PTEN-null 1.1, Lung fibro prol 10, H69AR inhibit 1.2, bCat KO growth 2.2
Cc1ccc(Cn2ncc3c(N4CCN(c5ccc(C)cc5)CC4)ncnc32)cc1	none
NNC(=O)COc1cccc2cccnc12	none
COc1ccccc1N1CCN(C2CCN(C(=O)COc3cccc(C)c3)CC2)CC1	none (no result: Lung fibro prol, HUVEC prolif 384, H69AR inhibit)
Cn1c(CCNC(=O)c2ccccc2)nc2cc(NC(=O)C3CCCCC3)ccc21	none
CCCCCOc1ccc(NC(=O)CSc2cccc3cccnc23)cc1	none (no result: Lung fibro prol, HUVEC prolif 384, H69AR inhibit)
CCOC(=O)c1c(C)[nH]c(C(=O)OC/C(O)=C(\C#N)c2nc3ccccc3[nH]2)c1C	HUVEC prolif 384 9.2
COc1ccccc1NC(=O)C(Sc1ccccc1)c1ccccc1 (configuration not stated)	none (no result: Lung fibro prol, HUVEC prolif 384, H69AR inhibit)
Cc1cc(SCC(=O)N/N=C/c2ccc(O)cc2O)c(C)cc1Br	Lung fibro prol 37, H69AR inhibit 26
NC(=O)C1CCCN(C(=S)Nc2cccc3ccccc23)C1 (configuration not stated)	none (no result: Lung fibro prol, HUVEC prolif 384, H69AR inhibit)
O=c1c(Cl)c(Cl)cnn1-c1ccccc1	HCT116 PTEN-null 0.9, bCat KO growth 0.9 (no result: Lung fibro prol, HUVEC prolif 384, H69AR inhibit)
O=[N+]([O-])/C=C/c1cn(Cc2ccc(F)cc2)c2ccccc12	HCT116 PTEN-null 1.4, bCat KO growth 1.9 (no result: Lung fibro prol, HUVEC prolif 384, H69AR inhibit)
CN1CCN(NC(=O)c2cccc(Br)c2)CC1	none (no result: Lung fibro prol, HUVEC prolif 384, H69AR inhibit)
O=C(N/N=C/C=C/c1ccccc1)c1n[nH]c2c1CCC2	none (no result: Lung fibro prol, HUVEC prolif 384, H69AR inhibit)
CCCOc1ccc(C(=O)C(CN2CCCC2)c2ccccc2)cc1 (configuration not stated)	HCT116 PTEN-null 0.9, bCat KO growth 1.3 (no result: Lung fibro prol, HUVEC prolif 384, H69AR inhibit)
Cc1c(C#N)c2ccccc2n1CC(=O)N1CCCC1	none
